{"source": "ChEMBL document CHEMBL1137646", "about": "“Intracellular metabolism and persistence of the anti-human immunodeficiency virus activity of 2',3'-didehydro-3'-deoxy-4'-ethynylthymidine, a novel thymidine analog” (Antimicrob Agents Chemother, 2007)", "molecules": {"B1": {"name": "Thymidine kinase, cytosolic (Homo sapiens), P04183 (protein)", "chain": "MSCINLPTVLPGSPSKTRGQIQVILGPMFSGKSTELMRRVRRFQIAQYKCLVIKYAKDTRYSSSFCTHDRNTMEALPACLLRDVAQEALGVAVIGIDEGQFFPDIVEFCEAMANAGKTVIVAALDGTFQRKPFGAILNLVPLAESVVKLTAVCMECFREAAYTKRLGTEKEVEVIGGADKYHSVCRLCYFKKASGQPAGPDNKENCPVPGKPGEAVAARKLFAPQQILQCSPAN"}}, "key": {"[1]": {"system": "CCRF-CEM", "experiment": "Drug metabolism in human CEM cells assessed as radioactive zidovudine monophosphate accumulation at 2 uM after 2 hrs assessed per 10^6 cells", "type": "ADME, cell-based", "in_short": "(§1)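 CEM cells (2 x 10^7/ml) in RPMI 1640 with 10% dialyzed FBS were incubated at 37°C with 2 µM [3H]analog (75 mCi/mmol) and harvested at 2, 4, 8, 12, 16 and 24 h. Cells were washed in ice-cold PBS with 20 µM dipyridamole and extracted with 15% TCA. Neutralized extracts were separated on a Partisil SAX column with an H2O to 300 mM potassium phosphate gradient and radiometric detection, reported as pmol/10^6 cells, mean ± SD of three experiments.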"}, "[2]": {"system": "CCRF-CEM", "experiment": "Drug metabolism in human CEM cells assessed as radioactive zidovudine diphosphate accumulation at 2 uM after 2 hrs assessed per 10^6 cells", "type": "ADME, cell-based", "in_short": "as §1"}, "[3]": {"system": "CCRF-CEM", "experiment": "Drug metabolism in human CEM cells assessed as radioactive zidovudine triphosphate accumulation at 2 uM after 2 hrs assessed per 10^6 cells", "type": "ADME, cell-based", "in_short": "as §1"}, "[4]": {"system": "CCRF-CEM", "experiment": "Drug metabolism in human CEM cells assessed as radioactive 2', 3'-didehydro-3'-deoxy-4'-ethynylthymidine monophosphate accumulation at 2 uM after 12 hrs assessed per 10^6 cells", "type": "ADME, cell-based", "in_short": "as §1"}, "[5]": {"system": "CCRF-CEM", "experiment": "Drug metabolism in human CEM cells assessed as radioactive 2', 3'-didehydro-3'-deoxy-4'-ethynylthymidine diphosphate accumulation at 2 uM after 12 hrs assessed per 10^6 cells", "type": "ADME, cell-based", "in_short": "as §1"}, "[6]": {"system": "CCRF-CEM", "experiment": "Drug metabolism in human CEM cells assessed as radioactive 2', 3'-didehydro-3'-deoxy-4'-ethynylthymidine triphosphate accumulation at 2 uM after 12 hrs assessed per 10^6 cells", "type": "ADME, cell-based", "in_short": "as §1"}, "[7]": {"system": "CCRF-CEM", "experiment": "Drug metabolism in human CEM cells assessed as radioactive zidovudine monophosphate accumulation at 2 uM assessed per 10^6 cells", "type": "ADME, cell-based", "conditions": "TDE = time-dependent effect", "in_short": "as §1"}, "[8]": {"system": "CCRF-CEM", "experiment": "Drug metabolism in human CEM cells assessed as radioactive zidovudine diphosphate accumulation at 2 uM assessed per 10^6 cells", "type": "ADME, cell-based", "conditions": "TDE = time-dependent effect", "in_short": "as §1"}, "[9]": {"system": "CCRF-CEM", "experiment": "Drug metabolism in human CEM cells assessed as radioactive zidovudine triphosphate accumulation at 2 uM assessed per 10^6 cells", "type": "ADME, cell-based", "conditions": "TDE = time-dependent effect", "in_short": "as §1"}, "[10]": {"system": "CCRF-CEM", "experiment": "Drug metabolism in human CEM cells assessed as radioactive 2', 3'-didehydro-3'-deoxy-4'-ethynylthymidine monophosphate accumulation at 2 uM assessed per 10^6 cells", "type": "ADME, cell-based", "conditions": "TDE = time-dependent effect", "in_short": "as §1"}, "[11]": {"system": "CCRF-CEM", "experiment": "Drug metabolism in human CEM cells assessed as radioactive 2', 3'-didehydro-3'-deoxy-4'-ethynylthymidine diphosphate accumulation at 2 uM assessed per 10^6 cells", "type": "ADME, cell-based", "conditions": "TDE = time-dependent effect", "in_short": "as §1"}, "[12]": {"system": "CCRF-CEM", "experiment": "Drug metabolism in human CEM cells assessed as radioactive 2', 3'-didehydro-3'-deoxy-4'-ethynylthymidine triphosphate accumulation at 2 uM assessed per 10^6 cells", "type": "ADME, cell-based", "conditions": "TDE = time-dependent effect", "in_short": "as §1"}, "[13]": {"system": "CCRF-CEM", "experiment": "Drug metabolism in human CEM cells assessed as radioactive stavudine monophosphate accumulation at 2 uM assessed per 10^6 cells", "type": "ADME, cell-based", "conditions": "TDE = time-dependent effect", "in_short": "as §1"}, "[14]": {"system": "CCRF-CEM", "experiment": "Drug metabolism in human CEM cells assessed as radioactive stavudine diphosphate accumulation at 2 uM assessed per 10^6 cells", "type": "ADME, cell-based", "conditions": "TDE = time-dependent effect", "in_short": "as §1"}, "[15]": {"system": "CCRF-CEM", "experiment": "Drug metabolism in human CEM cells assessed as radioactive stavudine triphosphate accumulation at 2 uM assessed per 10^6 cells", "type": "ADME, cell-based", "conditions": "TDE = time-dependent effect", "in_short": "as §1"}, "[16]": {"system": "CCRF-CEM", "experiment": "Stability in human CEM cells assessed as intracellular radioactive phosphorylated metabolite accumulation at 2 uM incubated for 24 hrs measured after 8 hrs of compound removal assessed per 10^6 cells", "type": "ADME, cell-based", "in_short": "(§2)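 CEM cells were loaded with 2 µM [3H]analog (75 mCi/mmol) for 24 h, washed, and resuspended in drug-free medium. Intracellular metabolites were then measured by SAX-HPLC with radiometric detection at 0, 2, 4, 8, 12 and 24 h after removal. Values are pmol/10^6 cells, mean ± SD of three experiments.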"}, "[17]": {"system": "CCRF-CEM", "experiment": "Stability in human CEM cells assessed as intracellular radioactive triphosphate metabolite accumulation at 2 uM incubated for 24 hrs measured after 24 hrs of compound removal assessed per 10^6 cells", "type": "ADME, cell-based", "in_short": "as §2"}, "[18]": {"system": "Human immunodeficiency virus 1", "experiment": "Antiviral activity against 0.1 MOI HIV1 3B infected in human TZM-b1 cells assessed as inhibition of viral replication at 0.13 uM after 24 hrs by luciferase assay", "type": "functional", "conditions": "Human immunodeficiency virus 1, 3B, TZM-b1, 24 h", "in_short": "(§3)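 TZM-bl cells were plated at 0.5 x 10^4 per well in phenol red-free RPMI 1640 and allowed to adhere 15-18 h at 37°C. After a medium change, drug was added with quintuple wells per concentration, and cells were infected at the same time with HIV-1 IIIB at MOI 0.1. After 24 h, cells were lysed and luciferase was read minus the uninfected background. Values are percentage of mean luminescence in drug-free wells.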"}, "[19]": {"system": "Human immunodeficiency virus 1", "experiment": "Antiviral activity against 0.1 MOI HIV1 3B infected in human TZM-b1 cells assessed as inhibition of viral replication after 24 hrs by luciferase assay", "type": "functional, organism-based", "in_short": "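TZM-bl cells in phenol red-free RPMI 1640 were infected with HIV-1 IIIB (MOI 0.1) at the time of adding drug at various concentrations, and drug and virus stayed together for 24 h. Lysate luciferase was measured with uninfected background subtracted, in quintuple wells. Inhibition was the mean signal relative to drug-free infected cells.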"}, "[20]": {"system": "Human immunodeficiency virus 1", "experiment": "Antiviral activity against 0.1 MOI HIV1 3B in 24 hrs pretreated human TZM-b1 cells infected 24 hrs post drug removal assessed as inhibition of viral replication at 0.04 to 0.22 uM measured 24 hrs postinfection by luciferase assay", "type": "functional, organism-based", "in_short": "(§4)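 TZM-bl cells were plated in phenol red-free RPMI 1640, allowed to adhere 15–18 h at 37°C, then exposed to a range of drug concentrations for 24 h. Medium was changed to remove extracellular drug, and cells were infected with HIV-1 IIIB (MOI 0.1) at 0, 24 or 48 h after removal. Luciferase was read 24 h post-infection with uninfected-cell background subtracted, in quintuple wells, and expressed relative to no-drug wells.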"}, "[21]": {"system": "Human immunodeficiency virus 1", "experiment": "Antiviral activity against 0.1 MOI HIV1 3B infected in human TZM-b1 cells assessed as inhibition of viral replication at 0.02 uM after 24 hrs by luciferase assay", "type": "functional", "conditions": "Human immunodeficiency virus 1, 3B, TZM-b1, 24 h", "in_short": "as §3"}, "[22]": {"system": "Human immunodeficiency virus 1", "experiment": "Antiviral activity against 0.1 MOI HIV1 3B in 24 hrs pretreated human TZM-b1 cells infected 48 hrs post drug removal assessed as inhibition of viral replication at 0.04 to 0.22 uM measured 24 hrs postinfection by luciferase assay", "type": "functional, organism-based", "in_short": "as §4"}, "[23]": {"system": "Human immunodeficiency virus 1", "experiment": "Antiviral activity against 0.1 MOI HIV1 3B infected in human TZM-b1 cells assessed as inhibition of viral replication at 0.18 uM after 24 hrs by luciferase assay", "type": "functional", "conditions": "Human immunodeficiency virus 1, 3B, TZM-b1, 24 h", "in_short": "as §3"}, "[24]": {"system": "Human immunodeficiency virus 1", "experiment": "Antiviral activity against 0.1 MOI HIV1 3B infected in human TZM-b1 cells assessed as inhibition of viral replication at 0.22 uM after 24 hrs by luciferase assay", "type": "functional", "conditions": "Human immunodeficiency virus 1, 3B, TZM-b1, 24 h", "in_short": "as §3"}, "[25]": {"substrate": "Cc1cn([C@H]2C[C@H](N=[N+]=[N-])[C@@H](CO)O2)c(=O)[nH]c1=O", "conditions": "Homo sapiens; H9"}, "[26]": {"substrate": "Cc1cn([C@H]2C[C@H](N=[N+]=[N-])[C@@H](CO)O2)c(=O)[nH]c1=O", "conditions": "Homo sapiens; H9", "remark": "listed apart in the source"}}, "note": "Active and inactive are the calls of the source. The calls are words filed in the database; no cut-off is given here."}
{"molecule": "Cc1cn([C@H]2C[C@H](N=[N+]=[N-])[C@@H](CO)O2)c(=O)[nH]c1=O", "note": "[ZIDOVUDINE]", "values": [{"measurement": "Activity", "setting": "[1]", "value": 90, "unit": "pmol"}, {"measurement": "Activity", "setting": "[2]", "value": 90, "unit": "pmol"}, {"measurement": "Activity", "setting": "[3]", "value": 90, "unit": "pmol"}, {"measurement": "Activity", "setting": "[4]", "value": 18, "unit": "pmol"}, {"measurement": "Activity", "setting": "[5]", "value": 18, "unit": "pmol"}, {"measurement": "Activity", "setting": "[6]", "value": 18, "unit": "pmol"}, {"measurement": "Activity", "setting": "[7]", "value": "tde"}, {"measurement": "Activity", "setting": "[8]", "value": "tde"}, {"measurement": "Activity", "setting": "[9]", "value": "tde"}, {"measurement": "Activity", "setting": "[10]", "value": "tde"}, {"measurement": "Activity", "setting": "[11]", "value": "tde"}, {"measurement": "Activity", "setting": "[12]", "value": "tde"}, {"measurement": "Activity", "setting": "[13]", "value": "tde"}, {"measurement": "Activity", "setting": "[14]", "value": "tde"}, {"measurement": "Activity", "setting": "[15]", "value": "tde"}, {"measurement": "Stability", "setting": "[16]", "value": 2.33, "unit": "pmol"}, {"measurement": "Stability", "setting": "[17]", "value": 0.14, "unit": "pmol"}, {"measurement": "inhibition at 0.13 µM", "setting": "[18]", "value": 50, "unit": "%"}, {"measurement": "inhibition", "setting": "[19]", "value": "Dose-dependent effect"}, {"measurement": "inhibition", "setting": "[20]", "value": "inactive"}, {"measurement": "inhibition at 0.02 µM", "setting": "[21]", "value": 50, "unit": "%"}, {"measurement": "inhibition", "setting": "[22]", "value": "inactive"}, {"measurement": "inhibition at 0.18 µM", "setting": "[23]", "value": 50, "unit": "%"}, {"measurement": "inhibition at 0.22 µM", "setting": "[24]", "value": 50, "unit": "%"}]}
{"molecule": "B1", "values": [{"measurement": "Km", "setting": "[25]", "value": 2.9, "unit": "µM"}, {"measurement": "Km", "setting": "[26]", "value": 3, "unit": "µM"}]}
